≈ marks a conversion by molar mass, not a printed value. Where a SMILES comes first, the peptide text is derived from it.
Key:
MDA-MB-231 = assay: Cytotoxicity against human MDA-MB-231 cells after 72 hrs by MTS assay; format: functional, cell-based; settings: MDA-MB-231, 72 h
Outline: (§1)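 Cells plated at 4 × 10³ cells/well, left overnight, then exposed to increasing concentrations (0.064–40 μM) diluted from DMSO solution into culture medium. After 72 h, MTS/PMS reagent added; absorbance read at 490 nm. Viability = (OD_treat − OD_blank)/(OD_control − OD_blank) × 100%, mean of triplicate wells; DMSO + medium untreated cells as control.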

KB [1] = assay: Cytotoxicity against human KB cells after 72 hrs by MTS assay; format: functional, cell-based; outline: as §1
[2] = Cytotoxicity against mouse EAC cells; format: functional; settings: Ehrlich
Pseudomonas aeruginosa = assay: Antimicrobial activity against Pseudomonas aeruginosa; format: functional
KB [3] = assay: Cytotoxicity against human KB cells; format: functional, cell-based
[4] = Cytotoxicity against mouse DLA cells; format: functional
Jurkat = assay: Cytotoxicity against human Jurkat T cells after 72 hrs by MTS assay; format: functional, cell-based; outline: as §1
MOLT-4 = assay: Cytotoxicity against human MOLT4 cells after 72 hrs by MTS assay; format: functional, cell-based; settings: MOLT-4, 72 h; outline: as §1
Candida albicans = assay: Antimicrobial activity against Candida albicans; format: functional
Escherichia coli = assay: Antimicrobial activity against Escherichia coli; format: functional

Row | SMILES | IC50 (MDA-MB-231) [µM] | IC50 (KB [1]) [µM] | also measured
1 | COc1cccc2c1C(=O)c1c(O)c3c(c(O)c1C2=O)C[C@@](O)(C(=O)CO)C[C@@H]3O[C@H]1C[C@H](N)[C@H](O)[C@H](C)O1 [DOXORUBICIN] | 0.04 |  | 
2 | CC(C)C[C@@H]1NC(=O)CNC(=O)[C@H](C)NC(=O)[C@H](Cc2ccc(O)cc2)NC(=O)[C@@H]2CCCN2C(=O)CNC1=O (HELM PEPTIDE1{A.G.L.G.P.Y}$PEPTIDE1,PEPTIDE1,1:R1-6:R2$$$V2.0) | > 10 | > 10 | 
3 | CC(C)C[C@@H]1NC(=O)CNC(=O)[C@H](Cc2ccccc2)NC(=O)[C@H](C)NC(=O)[C@@H]2CCCN2C(=O)CNC1=O (HELM PEPTIDE1{A.F.G.L.G.P}$PEPTIDE1,PEPTIDE1,1:R1-6:R2$$$V2.0) | > 10 | > 10 | 
4 | CC(C)C[C@@H]1NC(=O)[C@H](C)NC(=O)[C@H](Cc2ccccc2)NC(=O)[C@H](Cc2ccc(O)cc2)NC(=O)[C@@H]2CCCN2C(=O)CNC1=O (HELM PEPTIDE1{A.L.G.P.Y.F}$PEPTIDE1,PEPTIDE1,1:R1-6:R2$$$V2.0) | 7.7 | 7.8 | 
5 | CC(C)C[C@@H]1NC(=O)CNC(=O)[C@H](Cc2ccccc2)NC(=O)[C@H](Cc2ccc(O)cc2)NC(=O)[C@@H]2CCCN2C(=O)CNC1=O [Cherimolacyclopeptide E] (HELM PEPTIDE1{F.G.L.G.P.Y}$PEPTIDE1,PEPTIDE1,1:R1-6:R2$$$V2.0) | > 10 | > 10 | CC50 [2]: 4.96 µM; MIC (Pseudomonas aeruginosa): 6 µg/mL (≈ 9.45 µM); IC50 (KB [3]): > 10 µM; CC50 [4]: 2.76 µM; IC50 (Jurkat): > 10 µM; IC50 (MOLT-4): > 10 µM; MIC (Candida albicans): 6 µg/mL (≈ 9.45 µM); MIC (Escherichia coli): 6 µg/mL (≈ 9.45 µM)
6 | C[C@@H]1NC(=O)CNC(=O)[C@H](Cc2ccccc2)NC(=O)[C@H](Cc2ccc(O)cc2)NC(=O)[C@@H]2CCCN2C(=O)CNC1=O (HELM PEPTIDE1{A.G.P.Y.F.G}$PEPTIDE1,PEPTIDE1,1:R1-6:R2$$$V2.0) | > 10 | > 10 | 
7 | CC(C)C[C@@H]1NC(=O)CNC(=O)[C@H](Cc2ccccc2)NC(=O)[C@H](Cc2ccc(O)cc2)NC(=O)[C@H](C)NC(=O)CNC1=O (HELM PEPTIDE1{A.Y.F.G.L.G}$PEPTIDE1,PEPTIDE1,1:R1-6:R2$$$V2.0) | > 10 | > 10 | 
8 | CC(C)C[C@@H]1NC(=O)CNC(=O)[C@H](Cc2ccccc2)NC(=O)[C@H](Cc2ccc(O)cc2)NC(=O)[C@@H]2CCCN2C(=O)[C@H](C)NC1=O (HELM PEPTIDE1{A.P.Y.F.G.L}$PEPTIDE1,PEPTIDE1,1:R1-6:R2$$$V2.0) | 10.2 | 6.3 | 
9 | CC(C)C[C@@H]1NC(=O)CNC(=O)[C@H](Cc2ccccc2)NC(=O)[C@H](Cc2ccc(O)cc2)NC(=O)CNC(=O)CNC1=O (HELM PEPTIDE1{F.G.L.G.G.Y}$PEPTIDE1,PEPTIDE1,1:R1-6:R2$$$V2.0) | > 10 | > 10 | 

— ChEMBL document CHEMBL2163246 (J Nat Prod, 2012)
